We go through one compound from ChEMBL document CHEMBL3085739, “Design, synthesis, and biological evaluation of 2-oxo-3,4-dihydropyrimido[4,5-d]pyrimidinyl derivatives as new irreversible epidermal growth factor receptor inhibitors with improved pharmacokinetic properties” (J Med Chem, 2013).

Activity calls are given as the source filed them. The rule behind the calls is not given here.

For data set [1], the system named is Mus musculus. The data set is described as follows: Toxicity in SCID nude mouse xenografted with human NCI-H1975 cells assessed as body weight loss at 10 to 30 mg/kg, po qd after 14 days relative to vehicle-treated control. In kind it is organism-based. Set-up: dose 10-30 mg/kg, route oral. To be noted: in vivo, 336 h. The method, boiled down: (§1)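 SCID mice (6 weeks) were given H1975 cells subcutaneously in the right flank at 2 × 10^6 per mouse. At 200−300 mm3, n = 5 per group were randomized to daily oral vehicle or compound at 10 or 30 mg/kg for 14 days. Vehicle: 1% DMSO, 5% EtOH, 15% castor oil, 79% H2O. Tumors (W²·L/2) and body weight were measured every other day; TGI was calculated against vehicle controls.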

The test system of data set [2] is Mus musculus. The data set is described as follows: Toxicity in SCID nude mouse xenografted with human NCI-H1975 cells assessed as mortality at 10 to 30 mg/kg, po qd after 14 days. In kind it is organism-based. Set-up: dose 10-30 mg/kg, route oral. To be noted: in vivo, 336 h. The method, boiled down:
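SCID mice (six weeks old) implanted subcutaneously in the right flank with H1975 cells (2 × 10⁶/mouse). Once tumours averaged 200−300 mm³, animals were randomized (n = 5 per group) and given vehicle or drug orally once daily for 14 days. Vehicle: 1% DMSO, 5% EtOH, 15% castor oil, 79% H₂O, at 0.1 mL/20 g. Mice were watched for morbidity, and body weight was recorded every other day.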
For orientation: In xenograft studies the graft and the host belong to different species.

The subject of data set [3] is NCI-H1975. The data set is described as follows: Antitumor activity against human NCI-H1975 cells xenografted in SCID nude mouse assessed as tumor growth inhibition at 10 mg/kg, po qd after 14 days. The class given is functional. The note with it: NCI-H1975, 336 h, read-out: TGI. The method, boiled down:
as §1

A short description of data set [4]: Antiproliferative activity against human HCC827 cells expressing EGFR E746 to A750 deletion mutant after 72 hrs by MTS assay. To be noted: HCC827, 72 h. The class given is functional, cell-based. An outline of the steps: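 MTS proliferation assay: cells exposed to compound for 72 h at six concentrations (0.1 nM to 10 μM), each concentration run six times. Cell number per line set to give an absorbance of 0.5–1.2 at […]. IC50 from a nonlinear sigmoidal dose–response fit. Values are means of at least three independent experiments.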

The nature of data set [5]: Antiproliferative activity against human HL7702 cells after 72 hrs by MTS assay. In kind it is cell-based. The note with it: L02, 72 h. For orientation: Tetrazolium assays rely on reduction of a dye to a coloured formazan, in cell work by metabolically active cells.
The test system of the next data set is NCI-H358. The data set is described as follows: Antiproliferative activity against human NCI-H358 cells expressing wild-type EGFR after 72 hrs by MTS assay. To be noted: NCI-H358, 72 h. The class given is cell-based.
In data set [6] the target is Proto-oncogene tyrosine-protein kinase Src (Homo sapiens) (UniProt P12931). The data set is described as follows: Binding affinity to SRC (unknown origin).
Chain of Proto-oncogene tyrosine-protein kinase Src (Homo sapiens) (P12931 2-536 limits assumed): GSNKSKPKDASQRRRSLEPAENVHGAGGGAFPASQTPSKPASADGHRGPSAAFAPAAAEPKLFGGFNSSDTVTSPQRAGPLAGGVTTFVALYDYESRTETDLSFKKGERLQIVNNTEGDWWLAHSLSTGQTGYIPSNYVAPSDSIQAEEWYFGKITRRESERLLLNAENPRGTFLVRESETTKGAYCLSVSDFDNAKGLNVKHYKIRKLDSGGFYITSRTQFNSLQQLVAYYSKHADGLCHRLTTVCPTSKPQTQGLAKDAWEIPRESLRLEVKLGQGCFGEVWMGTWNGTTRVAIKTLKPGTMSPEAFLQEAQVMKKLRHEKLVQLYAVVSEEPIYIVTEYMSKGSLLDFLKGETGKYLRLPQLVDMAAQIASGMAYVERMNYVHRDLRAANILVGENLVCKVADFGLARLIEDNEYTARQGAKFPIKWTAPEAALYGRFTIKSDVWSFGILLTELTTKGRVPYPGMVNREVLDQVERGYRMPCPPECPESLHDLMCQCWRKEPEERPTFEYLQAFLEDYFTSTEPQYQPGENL
The target in data set [7] is Mast/stem cell growth factor receptor Kit (Homo sapiens) (UniProt P10721). The data set is described as follows: Binding affinity to KIT (unknown origin).
Chain of Mast/stem cell growth factor receptor Kit (Homo sapiens) (P10721 whole entry): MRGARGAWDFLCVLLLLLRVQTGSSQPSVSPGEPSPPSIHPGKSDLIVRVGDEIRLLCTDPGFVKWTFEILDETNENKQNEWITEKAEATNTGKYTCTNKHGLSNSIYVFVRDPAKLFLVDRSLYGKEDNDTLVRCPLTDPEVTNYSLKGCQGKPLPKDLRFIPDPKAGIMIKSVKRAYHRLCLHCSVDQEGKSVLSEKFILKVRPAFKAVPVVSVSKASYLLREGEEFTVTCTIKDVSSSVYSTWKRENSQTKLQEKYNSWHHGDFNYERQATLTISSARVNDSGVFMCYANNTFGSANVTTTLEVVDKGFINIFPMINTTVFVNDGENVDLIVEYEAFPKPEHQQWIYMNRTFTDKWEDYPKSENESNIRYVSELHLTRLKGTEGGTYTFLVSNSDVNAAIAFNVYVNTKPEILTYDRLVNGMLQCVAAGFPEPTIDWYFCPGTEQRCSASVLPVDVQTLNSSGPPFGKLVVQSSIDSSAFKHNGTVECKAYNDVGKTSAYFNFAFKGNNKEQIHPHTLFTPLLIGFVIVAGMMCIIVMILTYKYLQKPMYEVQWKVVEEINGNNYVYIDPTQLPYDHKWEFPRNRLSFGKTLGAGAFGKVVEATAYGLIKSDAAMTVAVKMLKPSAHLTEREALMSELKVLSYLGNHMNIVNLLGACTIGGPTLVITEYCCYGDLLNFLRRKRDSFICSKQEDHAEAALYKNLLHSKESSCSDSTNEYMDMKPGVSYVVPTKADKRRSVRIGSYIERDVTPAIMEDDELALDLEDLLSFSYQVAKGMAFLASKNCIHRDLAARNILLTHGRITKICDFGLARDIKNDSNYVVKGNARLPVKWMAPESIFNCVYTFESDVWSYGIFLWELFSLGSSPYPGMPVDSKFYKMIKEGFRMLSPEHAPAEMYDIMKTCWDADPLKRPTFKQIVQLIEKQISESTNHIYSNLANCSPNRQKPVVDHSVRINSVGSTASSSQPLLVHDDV
For data set [8], the target named is Receptor-type tyrosine-protein kinase FLT3 (Homo sapiens) (UniProt P36888). The data set is described as follows: Binding affinity to FLT3 (unknown origin).
Chain of Receptor-type tyrosine-protein kinase FLT3 (Homo sapiens) (P36888 whole entry): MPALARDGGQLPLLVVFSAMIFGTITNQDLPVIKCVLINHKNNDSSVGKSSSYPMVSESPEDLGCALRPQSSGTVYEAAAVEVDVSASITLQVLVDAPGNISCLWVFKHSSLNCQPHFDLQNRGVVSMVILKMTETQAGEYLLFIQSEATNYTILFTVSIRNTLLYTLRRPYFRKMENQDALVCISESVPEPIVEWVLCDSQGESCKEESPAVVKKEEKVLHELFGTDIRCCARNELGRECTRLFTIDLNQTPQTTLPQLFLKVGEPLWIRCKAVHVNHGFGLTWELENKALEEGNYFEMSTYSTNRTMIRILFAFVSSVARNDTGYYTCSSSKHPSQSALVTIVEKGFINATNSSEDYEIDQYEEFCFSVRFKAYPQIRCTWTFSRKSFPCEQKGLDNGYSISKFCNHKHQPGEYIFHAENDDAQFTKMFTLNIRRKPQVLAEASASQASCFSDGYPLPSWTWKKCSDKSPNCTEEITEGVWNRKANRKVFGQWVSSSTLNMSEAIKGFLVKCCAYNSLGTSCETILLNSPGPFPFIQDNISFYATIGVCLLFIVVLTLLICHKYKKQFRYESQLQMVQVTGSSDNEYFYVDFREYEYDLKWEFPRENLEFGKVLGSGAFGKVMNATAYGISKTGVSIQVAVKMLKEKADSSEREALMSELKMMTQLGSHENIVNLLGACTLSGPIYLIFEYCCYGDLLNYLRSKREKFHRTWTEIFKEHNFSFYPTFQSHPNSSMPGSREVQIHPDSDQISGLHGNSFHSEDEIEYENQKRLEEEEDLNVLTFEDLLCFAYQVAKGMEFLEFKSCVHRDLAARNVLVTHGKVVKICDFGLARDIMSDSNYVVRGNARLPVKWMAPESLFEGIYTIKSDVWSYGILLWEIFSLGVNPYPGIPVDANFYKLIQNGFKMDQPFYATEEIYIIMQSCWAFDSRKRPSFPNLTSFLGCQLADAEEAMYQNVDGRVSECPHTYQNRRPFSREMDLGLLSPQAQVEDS
The target in data set [9] is Epidermal growth factor receptor (Homo sapiens, UniProt P00533, L858R/T790M). The data set is described as follows: Binding affinity to EGFR L858R/T790M double mutant (unknown origin).
Data set [10] deals with Epidermal growth factor receptor (Homo sapiens, UniProt P00533, T790M). The data set is described as follows: Inhibition of EGFR T790M mutant (unknown origin). The class given is protein assay.
Chain of Epidermal growth factor receptor (Homo sapiens, UniProt P00533, T790M) (P00533 25-1210 T790M limits assumed): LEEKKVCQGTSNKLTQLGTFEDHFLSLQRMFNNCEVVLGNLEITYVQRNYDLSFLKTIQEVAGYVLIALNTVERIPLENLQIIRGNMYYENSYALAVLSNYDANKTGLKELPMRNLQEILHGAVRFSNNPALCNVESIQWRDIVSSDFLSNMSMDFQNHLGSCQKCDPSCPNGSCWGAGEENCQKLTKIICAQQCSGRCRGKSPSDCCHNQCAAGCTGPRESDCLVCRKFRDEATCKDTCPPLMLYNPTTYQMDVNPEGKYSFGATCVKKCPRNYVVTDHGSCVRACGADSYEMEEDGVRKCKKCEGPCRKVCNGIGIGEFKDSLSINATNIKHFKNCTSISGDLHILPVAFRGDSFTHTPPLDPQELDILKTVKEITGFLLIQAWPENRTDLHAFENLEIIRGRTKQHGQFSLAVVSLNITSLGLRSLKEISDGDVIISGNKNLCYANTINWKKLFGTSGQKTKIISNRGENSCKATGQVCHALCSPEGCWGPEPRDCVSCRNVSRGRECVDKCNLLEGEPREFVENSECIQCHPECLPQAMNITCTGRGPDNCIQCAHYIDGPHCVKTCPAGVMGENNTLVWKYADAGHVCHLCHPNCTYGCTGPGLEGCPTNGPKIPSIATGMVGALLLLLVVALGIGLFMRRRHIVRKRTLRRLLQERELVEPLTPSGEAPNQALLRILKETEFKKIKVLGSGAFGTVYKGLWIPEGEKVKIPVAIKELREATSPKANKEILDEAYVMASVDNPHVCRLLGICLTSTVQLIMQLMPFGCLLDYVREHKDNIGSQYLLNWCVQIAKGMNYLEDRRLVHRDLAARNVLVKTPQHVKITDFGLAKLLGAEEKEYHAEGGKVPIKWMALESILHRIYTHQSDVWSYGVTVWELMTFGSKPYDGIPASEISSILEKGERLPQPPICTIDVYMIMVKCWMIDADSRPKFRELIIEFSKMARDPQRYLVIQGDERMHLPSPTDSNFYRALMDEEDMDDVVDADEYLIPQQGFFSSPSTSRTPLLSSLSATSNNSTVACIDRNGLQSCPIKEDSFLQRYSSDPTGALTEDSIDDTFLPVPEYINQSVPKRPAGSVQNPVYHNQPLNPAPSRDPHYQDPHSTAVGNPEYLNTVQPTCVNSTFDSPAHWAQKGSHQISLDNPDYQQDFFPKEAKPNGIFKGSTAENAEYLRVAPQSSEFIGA
The subject of data set [11] is NCI-H1975. The data set is described as follows: Effect on ERK protein level in human NCI-H1975 cells at 3 to 330 nM after 2 hrs by Western blotting analysis. In kind it is functional, cell-based. An outline of the steps: (§2)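 H1975 cells were grown 24 h, then treated for 2 h with DMSO or 3–330 nM compound. Lysates were sonicated, run on SDS-PAGE, blotted to PVDF, blocked in 5% BSA/TBST, and probed for phospho/total EGFR (pY1068), Akt and Erk1/2 (pT202/pY204) with peroxidase secondary antibodies. Blots are representative of three experiments.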
In general terms: Immunoblotting shows a protein as a band on a membrane.

The subject of data set [12] is NCI-H1975. The data set is described as follows: Effect on AKT protein level in human NCI-H1975 cells at 3 to 330 nM after 2 hrs by Western blotting analysis. The class given is functional, cell-based. The method, boiled down: as §2
Data set [13] has as its system NCI-H1975. The data set is described as follows: Effect on EGFR protein level in human NCI-H1975 cells at 3 to 330 nM after 2 hrs by Western blotting analysis. The class given is functional, cell-based. The method, boiled down:
as §2

A short description of data set [14]: Clearance in Sprague-Dawley rat at 5 mg/kg, iv by LC/MS analysis. In kind it is ADME, organism-based. Set-up: dose 5 mg/kg, route intravenous. The note with it: in vivo. The method, boiled down: (§3)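 Male Sprague-Dawley rats (180−220 g), n = 4 per route, single iv dose 5 mg/kg or oral gavage 25 mg/kg. Vehicle was 2% DMSO, 4% EtOH, 4% castor oil, 90% H2O. Orbital sinus blood was taken from 2 min to 72 h into heparinized tubes. Plasma levels were measured by LC/MS with propranolol internal standard and analysed by pharmacokinetic modelling.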

Data set [15] is described as follows: AUC (0 to infinity) in Sprague-Dawley rat at 5 mg/kg, iv by LC/MS analysis. The class given is ADME, organism-based. Set-up: time infinity, dose 5 mg/kg, route intravenous. To be noted: plasma. An outline of the steps: as §3
A short description of data set [16]: Cmax in Sprague-Dawley rat at 25 mg/kg, po by LC/MS analysis. The class given is ADME, organism-based. Set-up: dose 25 mg/kg, route oral. The note with it: in vivo. An outline of the steps:
as §3

Data set [17] concerns NCI-H1975. The data set is described as follows: Antiproliferative activity against human NCI-H1975 cells expressing EGFR L858R/T790M double mutant after 72 hrs by MTS assay. In kind it is functional, cell-based. To be noted: NCI-H1975, 72 h.
The subject of data set [18] is Epidermal growth factor receptor (Homo sapiens), P00533 [L858R,T790M]. To be noted: NCI-H1975, 110 nM.

As a reminder, the IC50 is the concentration that gives 50% inhibition. A word on the Kd: it is the free concentration of one partner at which half of the binding sites on the other are occupied at equilibrium, for simple one-to-one binding. Read a low Kd as a tighter complex. Usually clearance stands for a measure of how efficiently the substance is removed, as volume per time. Low readings indicate a low capacity for elimination, high ones a high capacity for elimination. Broadly, the AUC(0-inf) is total exposure, with the tail of the curve extrapolated. Low values mean less exposure, high ones more exposure. As a reminder, the Cmax is the highest concentration seen after dosing.

Chain of Epidermal growth factor receptor (Homo sapiens), P00533 [L858R,T790M] (P00533 whole entry T790M/L858R, looked up): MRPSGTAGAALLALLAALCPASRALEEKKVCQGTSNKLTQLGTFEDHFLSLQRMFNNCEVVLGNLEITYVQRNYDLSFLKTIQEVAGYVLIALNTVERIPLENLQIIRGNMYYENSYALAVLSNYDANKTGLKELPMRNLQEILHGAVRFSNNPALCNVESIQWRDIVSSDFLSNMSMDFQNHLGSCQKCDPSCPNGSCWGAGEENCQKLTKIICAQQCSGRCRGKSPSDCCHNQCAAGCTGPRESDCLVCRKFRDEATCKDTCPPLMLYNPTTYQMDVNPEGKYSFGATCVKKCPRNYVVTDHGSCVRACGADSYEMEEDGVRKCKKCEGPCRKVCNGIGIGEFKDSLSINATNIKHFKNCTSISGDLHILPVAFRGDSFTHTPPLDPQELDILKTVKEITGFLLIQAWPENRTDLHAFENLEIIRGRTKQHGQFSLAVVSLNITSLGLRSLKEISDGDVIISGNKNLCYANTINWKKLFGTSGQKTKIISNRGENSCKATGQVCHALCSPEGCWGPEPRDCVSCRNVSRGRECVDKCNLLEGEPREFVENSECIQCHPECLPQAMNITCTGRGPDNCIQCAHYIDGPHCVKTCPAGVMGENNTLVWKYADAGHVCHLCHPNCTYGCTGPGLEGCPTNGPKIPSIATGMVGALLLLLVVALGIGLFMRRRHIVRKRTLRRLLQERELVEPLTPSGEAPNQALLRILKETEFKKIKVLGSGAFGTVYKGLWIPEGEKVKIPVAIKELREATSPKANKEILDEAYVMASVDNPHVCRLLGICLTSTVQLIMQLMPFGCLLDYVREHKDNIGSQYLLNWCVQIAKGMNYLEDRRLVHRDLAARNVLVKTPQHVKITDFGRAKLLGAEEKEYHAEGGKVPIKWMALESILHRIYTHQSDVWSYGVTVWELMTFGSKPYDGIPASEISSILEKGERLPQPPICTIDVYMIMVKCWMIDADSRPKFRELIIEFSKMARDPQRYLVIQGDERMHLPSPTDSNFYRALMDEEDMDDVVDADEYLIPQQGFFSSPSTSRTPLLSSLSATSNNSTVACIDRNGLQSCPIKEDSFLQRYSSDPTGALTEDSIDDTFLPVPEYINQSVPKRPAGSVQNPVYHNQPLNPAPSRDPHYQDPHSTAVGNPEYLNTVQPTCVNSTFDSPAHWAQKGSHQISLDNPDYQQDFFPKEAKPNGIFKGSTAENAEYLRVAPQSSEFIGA

As to `C=CC(=O)N1CC[C@H](N2C(=O)N(c3ccccc3)Cc3cnc(Nc4ccc(N5CCN(C)CC5)c(C)c4)nc32)C1`, the Activity is recorded as < 5% in the data set on Mus musculus [1] and “Non-toxic” with Mus musculus [2]. Further, the inhibition in vivo at 10 mg/kg in the data set on NCI-H1975 [3] stood at 35.4%. For the same compound, the IC50 in data set [4] was 5 nM; in data set [5], > 10000 nM; with NCI-H358, > 20000 nM; in data set [10], 10 nM; in the data set on NCI-H1975 [17], 47 nM. The result in [6], in [7] and in [8] was Active. Moreover, the Kd in [9] stood at 1.4 nM. The result in the data set on NCI-H1975 [11], in the data set on NCI-H1975 [12] and in the data set on NCI-H1975 [13] was inactive. The clearance in data set [14] is 51.7 mL/min/kg. Also, the AUC(0-inf) in [15] worked out at 1640 ng·h/mL. Further, the highest level in data set [16] (Cmax) was 1040 ng/mL. Also, the inhibition result in data set [18] was “Active”.
